Reference: article PMC8246884 (Journal of Medical Virology, 2020)

Experiments:
[1] = Plasma pharmacokinetics on Day 14; format: in vivo, human; settings: Day 14, coadministered with CDI‐31244
Method in brief: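 Treatment-naïve adults with chronic genotype 1 HCV and no cirrhosis took oral drugs once daily for 2 weeks: a nucleotide/NS5A inhibitor combination tablet (400 mg/100 mg) plus a non-nucleoside inhibitor, 400 mg as capsules. Plasma was sampled before the first dose on Day 1 and at 0, 1, 2, 4, 6, 8, 12 and 24 h after the Day 14 dose. Validated LC-MS/MS; per-patient non-compartmental Cmax, Cmin, tmax, AUC0–24; descriptive statistics.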

HCV = settings: cited from earlier work

SMILES | Exposure [1] | HCV RNA viral load reduction (HCV) [log10]
CC(C)OC(=O)[C@H](C)N[P@](=O)(OC[C@H]1O[C@@H](n2ccc(=O)[nH]c2=O)[C@](C)(F)[C@@H]1O)Oc1ccccc1 [sofosbuvir] | consistent with reported values | –
COc1c(-c2ccc3cc(NS(C)(=O)=O)ccc3c2)cc(-n2ccc(=O)[nH]c2=O)cc1C(C)(C)C [dasabuvir] | – | 0.95
COC[C@H]1C[C@@H](c2ncc(-c3ccc4c(c3)COc3cc5c(ccc6nc([C@@H]7CC[C@H](C)N7C(=O)[C@@H](NC(=O)OC)C(C)C)[nH]c65)cc3-4)[nH]2)N(C(=O)[C@H](NC(=O)OC)c2ccccc2)C1 [velpatasvir] | consistent with reported values | –
C[C@@]1(F)[C@H](O)[C@@H](CO)O[C@H]1n1ccc(=O)[nH]c1=O [GS‐331007] | consistent with reported values | –
